Screening data from PubChem.
UBC13 inh – inhibitors of human UBC13 polyubiquitin chain formation. P61088. TR-FRET. inhibition, % at 20 µM. 330,000 tested, 0.47% active. AID 485273; in the data active means inhibition above about 45%, passing the limit was not always enough
Target sequence (P61088 whole entry, looked up): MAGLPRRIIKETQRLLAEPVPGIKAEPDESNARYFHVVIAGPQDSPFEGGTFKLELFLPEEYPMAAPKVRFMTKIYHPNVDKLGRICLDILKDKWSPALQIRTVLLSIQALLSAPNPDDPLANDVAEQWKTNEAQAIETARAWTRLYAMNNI
SENP8 block-1 – inhibitors of human SENP8 protease; Q96LD8; purified SENP8, Z-RLRGG-aminoluciferin cleavage, luminescence; inhibition, % at 10 µM; 330,000 tested, 1.2% active; AID 2540; in the data active means inhibition above about 50%
Target sequence (Q96LD8 whole entry, looked up): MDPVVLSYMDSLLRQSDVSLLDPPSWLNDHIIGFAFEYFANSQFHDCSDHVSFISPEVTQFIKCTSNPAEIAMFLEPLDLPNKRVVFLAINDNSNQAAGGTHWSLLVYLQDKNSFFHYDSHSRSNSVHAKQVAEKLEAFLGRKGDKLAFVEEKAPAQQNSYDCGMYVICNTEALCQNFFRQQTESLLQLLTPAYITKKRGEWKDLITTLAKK
SENP7 inh – inhibitors of human SENP7 protease; recombinant SENP7, Z-RLRGG-aminoluciferin luminescence, 40 min; inhibition, % at 5 µM; 330,000 tested, 1.5% active;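 active means inhibition above about 50% at the single test dose, limit read from the data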;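 further: plate controls were DMSO with enzyme for no effect and no enzyme buffer wells for full effect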
Target sequence (Q9BQF6 706-1050 limits assumed): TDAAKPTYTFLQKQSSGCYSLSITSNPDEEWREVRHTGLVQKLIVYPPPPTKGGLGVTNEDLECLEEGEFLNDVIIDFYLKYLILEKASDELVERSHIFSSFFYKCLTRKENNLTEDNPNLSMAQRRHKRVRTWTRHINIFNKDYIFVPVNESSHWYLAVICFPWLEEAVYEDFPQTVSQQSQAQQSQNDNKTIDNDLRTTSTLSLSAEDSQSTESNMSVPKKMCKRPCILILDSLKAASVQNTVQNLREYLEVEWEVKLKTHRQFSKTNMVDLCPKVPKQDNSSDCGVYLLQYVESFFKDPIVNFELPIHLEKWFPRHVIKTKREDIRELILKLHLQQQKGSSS
SENP8 block-2 – inhibitors of human SENP8 protease | Q96LD8 | recombinant SENP8, Nedd8 substrate fluorescence | inhibition, % at 20 µM | 360,000 tested, 0.64% active | AID 602440; in the data active means inhibition mostly above about 40%, no sharp cut-off; inactive means mostly below about 27%
SENP6 inh – inhibitors of human SENP6 protease. Q9GZR1. Recombinant SENP6 catalytic domain, aminoluciferin luminescence. inhibition, % at 10 µM. 330,000 tested, 1.8% active;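 active means inhibition above about 50% at the single tested dose, limit read from the data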;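 further: plate controls were DMSO wells with enzyme for no effect and DMSO wells lacking enzyme for full effect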
Apaf1 inhib – inhibitors of human Apaf-1 apoptosome; O14727; reconstituted apoptosome caspase-3 activity, DEVD-Rh110 fluorescence; inhibition, % at 20 µM; 330,000 tested, 0.71% active; AID 489030; active means inhibition of at least 40% at 20 µM;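 further: plate controls were DMSO wells for no effect and DEVD-CHO caspase inhibitor wells for full effect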
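Material: reconstituted apoptosome with Apaf-1, cytochrome c, caspase-9, procaspase-3, dATP. Technique: Rh110 fluorescence intensity. Buffer or medium: pH 7.5 Hepes buffer with CHAPS, BSA, DTT. Times: 30 min plus 50 min, RT.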
SENP8 conf – human SENP8 inhibition, confirmed. inhibition, % at 12.5 µM. Recombinant SENP8, Z-RLRGG-aminoluciferin luminescence, 60 min. shares compounds with SENP7 inh. 6,200 tested, 40% active. AID 488912;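 active means mean inhibition across replicates above about 50%, limit read from the data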
SENP6 confirm – confirmation of human SENP6 protease inhibitors; inhibition, % at 12.5 µM; AID 488915; 6,200 tested, 58% active; recombinant SENP6, Z-RLRGG-aminoluciferin luminescence; shares compounds with SENP7 inh
SENP7 conf – confirmation of human SENP7 protease inhibitors; 6,200 tested, 69% active; recombinant SENP7, Z-RLRGG-aminoluciferin luminescence, 40 min; inhibition, % at 12.5 µM; shares compounds with SENP7 inh
Casp3 SENP sel – inhibits human caspase-3 in SENP selectivity test | 6,200 tested, 60% active | shares compounds with SENP7 inh | inhibition, % at 12.5 µM | purified caspase-3, Z-DEVD-aminoluciferin luminescence, 60 min;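 active means mean inhibition above about 50%, limit read from the data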;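 further: plate controls were enzyme with DMSO for no effect and wells without caspase-3 for full effect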
Luc interf – counter-screen for SENP inhibitors: luminescence interference. shares compounds with SENP7 inh. Pre-incubated SENP8/Z-RLRGG-aminoluciferin, luciferase luminescence interference. inhibition, % at 12.5 µM. 6,200 tested, 39% active;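 active means mean inhibition above about 50% when retested at one dose, limit read from the data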;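 further: plate controls were DMSO wells with completed reaction for no effect and substrate without enzyme for full effect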
* marks the source's active call; other numbers are inactive results; i = inactive; / = no result shown. Compounds with a hit are over-represented: about 3% of the library has one in this group of screens.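 How the source made its calls, unless noted: active means mean inhibition above about 50% in the one-dose retest (limit read from the data); inactive means the rest.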

SMILES	UBC13 inh	SENP8 block-1	SENP7 inh	SENP8 block-2	SENP6 inh	Apaf1 inhib	SENP8 conf	SENP6 confirm	SENP7 conf	Casp3 SENP sel	Luc interf
COc1ccc(OC)c(N2C(=O)NC(=O)/C(=C\c3ccc([N+](=O)[O-])s3)C2=O)c1	-30.2	10.4	0.2	48.3*	50.8*	24.9	14.1	32.6	14.2	5.6	4.2
O=c1[nH]sc2cc(F)ccc12	/	/	/	5.5	/	/	/	/	/	/	/
CCOC(=O)C1(CCc2ccccc2)CCN(Cc2ccc(NC(C)=O)cc2)CC1	-1.8	-7.0	-2.9	15.3	-9.1	6.3	/	/	/	/	/
CCN(CC)P(=O)(c1n(CC)cc[n+]1CC)N(CC)CC	4.1	1.0	-0.1	7.0	7.0	-6.5	/	/	/	/	/
C=CCOC(=O)c1ccccc1N	3.1	-17.5	2.5	-420.1	-10.7	-3.5	/	/	/	/	/
COc1cc(C2(C#N)CCN(C)CC2)cc(OC)c1OC	/	/	/	10.1	/	/	/	/	/	/	/
CCOC(=O)c1cccc(NC(=O)c2c(O)[nH]c(=O)[nH]c2=O)c1	-9.9	26.7	51.1*	7.1	58.3*	-1.5	47.9	41.3	81.2*	72.8*	44.7
O=c1[nH]c(=S)[nH]c(O)c1N=Nc1ccc(S(=O)(=O)N2CCOCC2)cc1	-61.9	-10.9	0.3	35.0	-14.2	-10.3	/	/	/	/	/
c1ccc2sc(C3CCNCC3)nc2c1	/	/	/	20.3	/	/	/	/	/	/	/
OCC[n+]1c2ccccc2nc2ccc(N3CCOCC3)cc21	-455.9	38.3	21.9	30.7	52.4*	36.1	49.4	67.7*	39.6	48.4	18.1
COc1ccc(C[C@@H]2c3cc(O)c(OC)cc3CCN2C)cc1O	6.5	-3.3	-5.6	8.9	-3.6	-1.7	/	/	/	/	/
Nc1c2c(nc3sc4c(c13)CCCCC4)CCCC2	9.5	34.7	19.2	13.0	53.9*	5.4	41.6	33.7	66.7*	46.0	16.8
Oc1cc(O)cc(/C=C/c2ccc(O)cc2O)c1	18.3	46.3	40.0	-498.7	70.5*	-13.4	61.8*	61.6*	87.1*	58.9*	76.6*
CC(C)CCNC(=O)c1c(N)n(CC2CCCO2)c2nc3ccccc3nc12 (stereo not given)	7.3	79.1*	73.7*	-258.2	81.5*	91.3*	16.8	47.7	35.0	3.6	4.7
COCCNC(=O)c1c(N)n(Cc2ccco2)c2nc3ccccc3nc12	-14.7	-0.1	4.6	-274.2	-7.0	9.9	/	/	/	/	/
COc1ccc(-c2cc(=Nc3cccc(C(=O)O)c3)c3cc(C)ccc3o2)cc1	7.1	63.7*	82.3*	-407.8	49.8	-21.6	9.6	52.9*	68.4*	51.3*	65.2*
O=C1NCN(c2ccccc2)C12CCN(C(c1ccccc1)c1nnnn1C1CCCC1)CC2 (stereo not given)	/	/	/	15.5	/	/	/	/	/	/	/
O=C(NCC(c1cccnc1)N1CCN(c2ccccc2F)CC1)Oc1ccccc1 (stereo not given)	-2.5	5.6	4.6	11.8	3.3	-4.3	/	/	/	/	/
COc1ccc(NC2=NCCCS2)cc1OC	-6.0	-7.2	-11.0	6.8	-5.0	6.2	/	/	/	/	/
COC(=O)C1=C(c2ccc(-c3ccccc3)c(F)c2)C[C@@H]2CC[C@H]1N2C(=O)NC1CC1	18.4	-0.7	0.4	15.4	27.4	17.5	/	/	/	/	/
O=c1[nH]c(=S)[nH]c(O)c1N=Nc1ccc(OC(F)F)cc1	-57.8	92.4*	92.8*	27.4	93.7*	-6.9	91.2*	92.4*	88.1*	95.7*	44.2
COc1ccc(N=Nc2c(O)[nH]c(=S)[nH]c2=O)cc1	-315.9	65.6*	66.3*	20.6	76.0*	9.7	26.7	79.4*	51.2*	77.6*	6.8
COc1ccc(C(O)CNC(C)C)c(F)c1OC (stereo not given)	8.2	0.9	-0.9	11.0	-18.1	-9.2	/	/	/	/	/
CC(C)(C)n1cc(C(=O)c2ccc3ccccc3c2O)cn1	5.6	57.3*	68.0*	9.1	-33.1	12.4	18.3	15.4	2.2	11.4	14.2
CN1CCN(Cc2cn(C)c3ccccc23)CC1CCO (stereo not given)	/	/	/	15.1	/	/	/	/	/	/	/
SMILES	UBC13 inh	SENP8 block-1	SENP7 inh	SENP8 block-2	SENP6 inh	Apaf1 inhib	SENP8 conf	SENP6 confirm	SENP7 conf	Casp3 SENP sel	Luc interf
Cc1cc(C(=O)CS(=O)(=O)c2ccccc2)cc(C)c1OC(=O)N(C)C	7.7	36.5	45.0	9.6	54.0*	12.2	43.5	41.3	77.9*	79.2*	35.5
CCCCCSc1cc(OC)c(CCN(C)C)cc1OC	18.9	2.5	-0.5	20.7	53.0*	-2.8	10.2	5.4	8.2	3.9	4.0
O=C1NC(=O)N(c2ccccc2)C(=O)/C1=C\c1ccc([N+](=O)[O-])s1	-27.8	17.4	20.2	/	19.7	19.5	/	/	/	/	/
Cc1cc(C(=O)N=Nc2c(O)n(C)c3ccccc23)c(C)o1	-26.9	79.0*	89.8*	28.0	90.6*	11.1	54.5*	56.3*	48.3	5.2	9.5
COc1ccc(N2CCN(C(CNC(=O)Oc3ccccc3)c3cccnc3)CC2)cc1 (stereo not given)	-0.7	1.5	70.5*	6.8	7.5	-1.2	-11.7	-1.8	-7.4	1.8	2.9
O=P(NC1CCCCC1)(Oc1ccccc1)Oc1ccccc1	/	/	/	11.7	/	/	/	/	/	/	/
CN(C)C(=O)Oc1ccc(OCc2nc3ccccc3[nH]2)cc1	-4.3	-6.5	95.2*	14.5	91.2*	-8.4	94.4*	94.5*	100.3*	96.4*	93.0*
NS(=O)(=O)c1ccc(N=Nc2c(O)[nH]c(=S)[nH]c2=O)cc1	-52.8	-9.0	10.5	26.2	33.3	-137.8	/	/	/	/	/
CNC(=O)Oc1ccc(-c2cn3cc(Cl)ccc3n2)cc1	8.7	64.4*	67.2*	-332.9	78.1*	5.5	37.3	37.4	74.8*	72.1*	21.0
CCC(C)NC(=O)c1c(N)n(Cc2ccc3c(c2)OCO3)c2nc3ccccc3nc12 (stereo not given)	10.8	91.8*	67.6*	i	90.4*	96.1*	2.1	11.0	10.8	-2.7	2.6
CC(C)(C)n1cc(C(=O)c2ccccc2OCCCF)cn1	8.9	-7.3	7.6	-1.8	-15.1	2.2	/	/	/	/	/
Nc1ccccc1C(=O)OCCOc1ccccc1	13.5	85.5*	94.9*	i	89.6*	0.5	91.9*	92.2*	99.1*	80.6*	90.1*
